ChEMBL document CHEMBL1139924, “The structure-activity relationship of the series of non-peptide small antagonists for p56lck SH2 domain” (Bioorg Med Chem, 2007)
Activity calls are given as the source filed them. The rule behind the calls is not given here.

How the values were obtained:
[1] = Partition coefficient, log P of the compound; format: physicochemical; conditions: octanol/water
Outline: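 Shake-flask partition. Compound at 1 mM final in 1-octanol/water with an equal volume of 1-octanol/water added, vortexed 30 min. P is the octanol concentration divided by the aqueous concentration. Three independent experiments in duplicate.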

[2] = system: Jurkat; test: Inhibition of Jurkat cell activation assessed as blocking of T-cell antigen receptor-induced IL-2 expression at 10 uM by luciferase assay; format: functional; conditions: Homo sapiens
Outline: (§1)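 Jurkat T cells (2 × 10⁶) transfected with 2 µg IL-2-luciferase reporter by lipofection. Compounds added 2 h before activation and kept present throughout 16 h stimulation with plate-coated anti-CD3 mAb (5 µg/ml, UCHT1) or […] plus ionomycin (0.5 µg/ml). Cells then washed, lysed and read for luciferase by luminometry. Three independent experiments in duplicate. Cyclosporin A positive control.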

[3] = Inhibition of p56lck SH2 domain by ELISA; design: species or system Homo sapiens
Outline: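 Competitive ELISA. Compound plus GST-p56lck SH2 fusion (100 ng/ml) incubated 1 h at room temperature, in duplicate wells. Bound protein detected with rabbit anti-GST, then HRP anti-rabbit and TMB, acid-stopped, A450. Ac-pYEEIE control peptide; IC50 reported.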

[4] = system: Jurkat; test: Inhibition of Jurkat cell activation assessed as blocking of T-cell antigen receptor-induced IL-2 expression at 30 uM by luciferase assay; format: functional; conditions: Homo sapiens; outline: as §1

Row | logP [1] | IC50 [3] [µM] | SMILES | inhibition at 10 µM [2] [%] | inhibition at 30 µM [4] [%] | Activity [4]
1 | 1.52 | > 500 | COC(=O)[C@@H](Cc1ccc(O)c(O)c1)NC(=O)/C=C/c1ccc(OC)c(OC)c1 | 3.5 | – | –
2 | 0.731 | 21 | O=C(/C=C/c1ccc(O)c(O)c1)N[C@@H](Cc1ccc(O)c(O)c1)C(=O)O | 11 | – | –
3 | – | > 500 | O=C(O)/C=C/c1ccc(O)c(O)c1 [CAFFEIC ACID] | 2 | – | –
4 | 1.53 | > 500 | COC(=O)[C@@H](Cc1ccc(OC)c(OC)c1)NC(=O)/C=C/c1ccc(O)c(O)c1 | 9.4 | – | –
5 | – | > 500 | NC(Cc1ccc(O)c(O)c1)C(=O)O (racemic) | 0.6 | – | –
6 | 0.493 | 13 | O=C(CCc1ccc(O)c(O)c1)N[C@H](Cc1ccc(O)c(O)c1)C(=O)O | 0 | – | –
7 | 2 | 127 | CC(C)(C)OC(=O)[C@@H](Cc1ccc(O)c(O)c1)OC(=O)/C=C/c1ccc(O)c(O)c1 | 80.7 | – | –
8 | 1.37 | > 500 | COC(=O)[C@@H](Cc1ccc(O)c(O)c1)NC(=O)/C=C/c1ccc(OC)c(O)c1 | 5.4 | – | –
9 | 0.503 | 15 | O=C(CCc1ccc(O)c(O)c1)O[C@H](Cc1ccc(O)c(O)c1)C(=O)O | 7.6 | – | –
10 | 1.5 | 91 | CCOC(=O)[C@@H](Cc1ccc(O)c(O)c1)OC(=O)/C=C/c1ccc(O)c(O)c1 [ETHYL ROSMARINATE] | 22.7 | – | –
11 | 1.39 | 71 | COC(=O)[C@@H](Cc1ccc(O)c(O)c1)NC(=O)/C=C/c1ccc(O)c(O)c1 | 61.6 | – | –

More lines, now with the values behind:

Row | SMILES | logP [1] | IC50 [3] [µM] | inhibition at 10 µM [2] [%] | inhibition at 30 µM [4] [%] | Activity [4]
12 | COC(=O)[C@@H](Cc1ccc(O)c(O)c1)NC(=O)Cc1ccc(O)c(O)c1 | 0.138 | 21 | 23 | – | –
13 | O=C(/C=C/c1ccc(O)c(O)c1)O[C@H](Cc1ccc(O)c(O)c1)C(=O)O [ROSMARINIC ACID] | 0.834 | 24 | 40.4 | 50 | –
14 | O=C(/C=C/c1ccc(O)c(O)c1)N[C@H](Cc1ccc(O)c(O)c1)C(=O)O | 0.758 | 20 | 10.3 | – | –
15 | CC(C)OC(=O)[C@@H](Cc1ccc(O)c(O)c1)OC(=O)/C=C/c1ccc(O)c(O)c1 | 1.83 | 110 | 86.1 | – | –
16 | CCCOC(=O)[C@@H](Cc1ccc(O)c(O)c1)OC(=O)/C=C/c1ccc(O)c(O)c1 | 1.52 | 145 | 87.5 | – | –
17 | COC(=O)[C@@H](Cc1ccc(O)c(O)c1)NC(=O)c1ccc(O)c(O)c1 | 0.125 | 19 | 0.4 | – | –
18 | COC(=O)[C@@H](Cc1ccc(O)c(O)c1)NC(=O)/C=C/c1ccc(O)c(OC)c1 | 1.31 | > 500 | 2.2 | – | –
19 | COC(=O)[C@@H](Cc1ccc(O)c(O)c1)NC(=O)CCc1ccc(O)c(O)c1 | 0.344 | 32 | 7.5 | – | –
20 | COC(=O)[C@@H](Cc1ccc(O)c(O)c1)OC(=O)/C=C/c1ccc(O)c(O)c1 [METHYL ROSMARINATE] | 1.48 | 80 | 54.7 | – | Active
21 | COC(=O)CCCCCNC(=O)[C@@H](Cc1ccc(O)c(O)c1)OC(=O)/C=C/c1ccc(O)c(O)c1 | 1.68 | > 500 | 29.4 | – | –
